This is an account of results in ChEMBL document CHEMBL4190353, “Synthesis, structure-activity relationships and preliminary mechanism of action of novel water-soluble 4-quinolone-3-carboxamides as antiproliferative agents” (Eur J Med Chem, 2017).

Activity calls are given as the source filed them. The rule behind the calls is not given here.

The test system of test [1] is HCT-116. Kind of test: Induction of apoptosis in human HCT116 cells assessed as increase in cleaved PARP level incubated for 48 hrs by Western blot method. The test is classed as functional, cell-based. Summed up: (§1)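 Lysates were made in SDS buffer (2% SDS, 50 mM Tris-HCl pH 6.8) and quantified by BCA. Equal protein was run on 10% SDS-PAGE and transferred to PVDF. Membranes were blocked in 5% milk, probed overnight at 4 °C for cleaved PARP (1:1000) with GAPDH (1:5000), and detected with HRP secondary antibody and ECL.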

Test [2] concerns HCT-116. Kind of test: Induction of apoptosis in Bax-/- human HCT116 cells assessed as necrotic cells level at 4 uM incubated for 48 hrs by Annexin V-FITC/PI staining based cytometry (reference value: 0.3%). The test is classed as functional. A digest of the protocol: (§2)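 Cells were plated at 5×10^5 per well and treated once 80% confluent. After trypsinisation and two washes in ice-cold PBS (pH 7.4), cells were stained with Annexin V-FITC and PI for 15 min at room temperature in the dark. Analysis was by flow cytometry. The legend gives vehicle or 4 µM for the p53-/- and Bax-/- lines.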

Test [3] has as its system HCT-116. Put plainly: Induction of apoptosis in Bax-/- human HCT116 cells assessed as early apoptotic cells level incubated for 48 hrs by Annexin V-FITC/PI staining based cytometry (reference value: 6.8%). It counts as functional. Summed up:
as §2

Test [4] relates to HCT-116. Kind of test: Cytotoxicity against human HCT116 cells assessed as reduction in cell viability incubated for 24 hrs by CCK8 assay. It counts as functional, cell-based. A digest of the protocol: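 Cells were seeded at 3×10^4 per well, grown 24 h, then exposed to increasing concentrations for 24 h. CCK-8 reagent was added for 1 h at 37 °C and absorbance was read at 450 nm. Cells were kept in McCoy's 5A with 10% FBS, and n=3.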

In test [5] the test system is HCT-116. Kind of test: Induction of apoptosis in Bax-/- human HCT116 cells assessed as late apoptotic cells level at 4 uM incubated for 48 hrs by Annexin V-FITC/PI staining based cytometry (reference value: 0.2%). The test is classed as functional. Summed up:
as §2

Test [6] concerns HCT-116. Kind of test: Induction of apoptosis in human HCT116 cells assessed as late apoptotic cells level at 4 uM incubated for 24 hrs by Annexin V-FITC/PI staining based cytometry (reference value: 0.5%). The test is classed as functional.
Test [7] concerns HCT-116. Put plainly: Induction of apoptosis in human HCT116 cells assessed as viable cells level at 2 uM incubated for 24 hrs by Annexin V-FITC/PI staining based cytometry (reference value: 96.6%). It counts as functional.
Test [8] relates to HCT-116. Put plainly: Induction of apoptosis in Bax-/- human HCT116 cells assessed as early apoptotic cells level at 4 uM incubated for 48 hrs by Annexin V-FITC/PI staining based cytometry (reference value: 4.4%). It counts as functional. A digest of the protocol: as §2
In test [9] the test system is HCT-116. Put plainly: Induction of apoptosis in human HCT116 cells assessed as increase in cleaved PARP level at 4 uM incubated for 24 hrs by Western blot method. It counts as functional, cell-based. Summed up: as §1

Regarding `CCN(CC)CCCNC(=O)c1cn(CCCc2ccccc2)c2cc(Cl)ccc2c1=O.Cl`, the result in test [1] and in test [9] was Active. The Activity is reported as 2.1% in test [2]; 33% in test [3]; 0.8% in [5]; 4.8% in test [6]; 79.3% in [7]; 25.6% in test [8]. The “growth inhibition (GI)” value in test [4] is “Dose-dependent effect”. In [4] (HCT-116, 24 h), the IC50 was found to be 5.79 µM.
